# Measurements reported in ChEMBL document CHEMBL5247577, “Improved Selective Class I HDAC and Novel Selective HDAC3 Inhibitors: Beyond Hydroxamic Acids and Benzamides” (ACS Med Chem Lett, 2019).
# Calls of active or inactive are those of the source. The calls are words filed in the database; no cut-off is given here.
# Assays:
# [1] = Oral bioavailability in Gottigen pig by LC/MS/MS analysis; format: ADME, organism-based, Sus scrofa; details: in vivo
# In short: (§1)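 Compound dosed as the tartrate salt. Oral doses were 20 mg/kg in mouse, 10 mg/kg in rat and 5 mg/kg in minipig.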
# [2] = Oral bioavailability in NMRI mouse at 20 mg/kg by LC/MS/MS analysis; format: ADME, organism-based; details: in vivo; in short: as §1
# Cytochrome P450 1A2 = target: T1, Cytochrome P450 1A2 (Homo sapiens, UniProt P05177); experiment: Inhibition of CYP1A2 (unknown origin); format: ADME
# T1 sequence (P05177 whole entry): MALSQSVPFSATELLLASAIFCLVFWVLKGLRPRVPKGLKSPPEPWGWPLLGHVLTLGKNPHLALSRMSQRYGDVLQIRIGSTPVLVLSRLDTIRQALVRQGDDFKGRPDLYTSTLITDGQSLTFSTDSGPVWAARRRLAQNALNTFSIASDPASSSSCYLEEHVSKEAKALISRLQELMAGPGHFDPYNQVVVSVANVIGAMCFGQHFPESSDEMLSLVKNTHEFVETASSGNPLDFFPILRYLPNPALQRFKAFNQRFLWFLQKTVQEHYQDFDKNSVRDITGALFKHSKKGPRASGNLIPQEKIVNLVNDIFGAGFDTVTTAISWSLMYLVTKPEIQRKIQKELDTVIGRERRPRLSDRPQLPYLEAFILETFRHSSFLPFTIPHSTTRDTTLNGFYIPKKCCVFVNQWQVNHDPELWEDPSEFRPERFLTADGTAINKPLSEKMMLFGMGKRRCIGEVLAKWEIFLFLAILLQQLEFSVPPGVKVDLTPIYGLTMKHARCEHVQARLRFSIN
# [3] = Genotoxicity in Salmonella typhimurium by Ames test; format: toxicity; details: salmonella enterica subsp. enterica serovar typhimurium
# In short: (§2)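 Bacterial reverse mutation assay in two strains, Salmonella typhimurium and Escherichia coli, scoring reverse mutations.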
# [4] = AUC in NMRI mouse plasma at 5 to 20 mg/kg, po by LC/MS/MS analysis; format: ADME, organism-based; set-up: route po; details: in vivo, dose 5-20 mg/kg
# In short: (§3)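 Compound given orally as its tartrate salt at 20 mg/kg in mouse, 10 mg/kg in rat and 5 mg/kg in minipig.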
# [5] = AUC in Gottigen pig plasma 5 to 20 mg/kg, po by LC/MS/MS analysis; format: ADME, organism-based, Sus scrofa; set-up: route po; details: dose 5-20 mg/kg; in short: as §3
# Histone deacetylase 2 = Histone deacetylase 2 (Homo sapiens, UniProt Q92769); experiment: Inhibition of human HDAC2
# Histone deacetylase 2, sequence (Q92769 whole entry): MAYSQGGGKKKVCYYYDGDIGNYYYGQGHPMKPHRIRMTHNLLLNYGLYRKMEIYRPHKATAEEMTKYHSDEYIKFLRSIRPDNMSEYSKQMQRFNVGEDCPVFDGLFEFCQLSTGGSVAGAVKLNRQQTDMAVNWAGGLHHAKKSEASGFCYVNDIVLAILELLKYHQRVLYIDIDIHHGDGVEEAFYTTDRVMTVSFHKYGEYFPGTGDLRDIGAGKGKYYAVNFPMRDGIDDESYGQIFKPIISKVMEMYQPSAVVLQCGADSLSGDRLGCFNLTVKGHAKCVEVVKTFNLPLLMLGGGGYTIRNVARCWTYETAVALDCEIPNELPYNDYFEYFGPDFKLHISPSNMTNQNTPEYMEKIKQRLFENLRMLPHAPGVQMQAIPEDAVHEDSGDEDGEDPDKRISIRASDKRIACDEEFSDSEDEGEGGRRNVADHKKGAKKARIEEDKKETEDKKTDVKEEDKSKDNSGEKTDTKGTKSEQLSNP
# [6] = Volume of distribution at steady state in Gottigen pig by LC/MS/MS analysis; format: ADME, Sus scrofa; details: in vivo, read-out: Vdss; in short: as §1
# [7] = Half life in Gottigen pig plasma by LC/MS/MS analysis; format: ADME, Sus scrofa; in short: as §1
# [8] = target: Histone deacetylase 4 (Homo sapiens) (UniProt P56524); experiment: Inhibition of human HDAC4 at 5 uM
# Histone deacetylase 4 (Homo sapiens), sequence (P56524 whole entry): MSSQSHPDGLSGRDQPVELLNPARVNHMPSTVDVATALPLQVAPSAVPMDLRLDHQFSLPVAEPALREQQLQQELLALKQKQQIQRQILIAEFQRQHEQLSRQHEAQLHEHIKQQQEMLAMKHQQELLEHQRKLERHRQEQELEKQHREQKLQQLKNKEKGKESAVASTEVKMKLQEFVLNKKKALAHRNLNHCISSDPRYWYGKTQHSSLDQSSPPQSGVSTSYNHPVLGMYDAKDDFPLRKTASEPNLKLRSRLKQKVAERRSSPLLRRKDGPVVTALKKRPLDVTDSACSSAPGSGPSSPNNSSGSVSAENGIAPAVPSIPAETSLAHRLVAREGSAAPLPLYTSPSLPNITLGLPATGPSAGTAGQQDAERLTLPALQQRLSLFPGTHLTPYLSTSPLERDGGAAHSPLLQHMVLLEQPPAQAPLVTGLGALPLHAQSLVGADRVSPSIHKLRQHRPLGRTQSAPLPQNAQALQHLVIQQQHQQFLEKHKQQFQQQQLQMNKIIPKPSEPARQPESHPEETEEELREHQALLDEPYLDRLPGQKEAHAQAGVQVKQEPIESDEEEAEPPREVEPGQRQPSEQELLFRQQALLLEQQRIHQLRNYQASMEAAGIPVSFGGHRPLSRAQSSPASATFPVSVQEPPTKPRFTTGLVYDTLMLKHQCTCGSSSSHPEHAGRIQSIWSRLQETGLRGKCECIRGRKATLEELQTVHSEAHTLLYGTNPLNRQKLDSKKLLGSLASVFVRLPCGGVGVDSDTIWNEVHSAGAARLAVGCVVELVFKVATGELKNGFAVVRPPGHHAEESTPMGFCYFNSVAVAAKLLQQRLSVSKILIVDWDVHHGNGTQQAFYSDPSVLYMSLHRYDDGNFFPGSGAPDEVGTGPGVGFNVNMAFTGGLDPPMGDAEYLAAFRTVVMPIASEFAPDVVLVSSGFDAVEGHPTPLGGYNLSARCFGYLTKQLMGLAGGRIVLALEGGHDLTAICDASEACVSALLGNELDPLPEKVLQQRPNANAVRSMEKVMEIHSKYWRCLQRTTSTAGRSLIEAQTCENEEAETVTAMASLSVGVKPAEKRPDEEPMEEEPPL
# [9] = AUC in Wistar rat plasma at 5 to 20 mg/kg, po by LC/MS/MS analysis; format: ADME, organism-based; set-up: route po; details: dose 5-20 mg/kg; in short: as §3
# [10] = Clearance in Gottigen pig plasma by LC/MS/MS analysis; format: ADME, Sus scrofa; in short: as §1
# Histone deacetylase = experiment: Inhibition of HDAC in human HeLa cells using FLUOR DE LYS-SIRT1 as fluorogenic substrate incubated for 4 hrs by spectrophotometer based analysis; format: cell-based
# Histone deacetylase 3 = Histone deacetylase 3 (Homo sapiens, UniProt O15379); experiment: Inhibition of human HDAC3 expressed in baculovirus infected insect cells using FLUOR DE LYS-SIRT1 as fluorogenic substrate preincubated for 10 mins followed by substrate addition and measured after 1 hr by spectrophotometer based analysis
# Histone deacetylase 3, sequence (O15379 whole entry): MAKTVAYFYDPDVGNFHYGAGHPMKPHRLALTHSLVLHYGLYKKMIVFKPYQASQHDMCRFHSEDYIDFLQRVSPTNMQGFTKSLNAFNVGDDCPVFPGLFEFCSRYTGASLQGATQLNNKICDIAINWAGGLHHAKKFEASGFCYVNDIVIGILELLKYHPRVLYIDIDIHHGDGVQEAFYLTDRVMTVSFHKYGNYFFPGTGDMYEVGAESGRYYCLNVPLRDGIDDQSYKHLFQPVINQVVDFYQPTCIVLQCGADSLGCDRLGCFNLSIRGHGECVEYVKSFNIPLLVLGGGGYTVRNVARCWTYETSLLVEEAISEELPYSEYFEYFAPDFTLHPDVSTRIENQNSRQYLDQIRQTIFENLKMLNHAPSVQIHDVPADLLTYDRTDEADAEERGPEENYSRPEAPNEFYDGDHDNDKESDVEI
# [11] = Permeability of the compound in porcine brain endothelial cells by BBB assay; format: ADME, cell-based, Sus scrofa, Endothelial cell; details: pig; read-out: permeability
# [12] = target: Sodium channel protein type 5 subunit alpha (Homo sapiens, UniProt Q14524); experiment: Inhibition of Nav1.5 (unknown origin)
# [13] = Genotoxicity in Escherichia coli by Ames test; format: toxicity; in short: as §2
# [14] = Oral bioavailability in Wistar rat at 10 mg/kg by LC/MS/MS analysis; format: ADME, organism-based; details: in vivo; in short: as §1
# [15] = Volume of distribution at steady state in Wistar rat at 10 mg/kg, po or 2 mg/kg,iv by LC/MS/MS analysis; format: ADME, organism-based; details: in vivo; in short: as §1
# [16] = target: T2, Histone deacetylase 7 (Homo sapiens) (UniProt Q8WUI4); experiment: Inhibition of human HDAC7 at 5 uM
# T2 sequence (whole entry): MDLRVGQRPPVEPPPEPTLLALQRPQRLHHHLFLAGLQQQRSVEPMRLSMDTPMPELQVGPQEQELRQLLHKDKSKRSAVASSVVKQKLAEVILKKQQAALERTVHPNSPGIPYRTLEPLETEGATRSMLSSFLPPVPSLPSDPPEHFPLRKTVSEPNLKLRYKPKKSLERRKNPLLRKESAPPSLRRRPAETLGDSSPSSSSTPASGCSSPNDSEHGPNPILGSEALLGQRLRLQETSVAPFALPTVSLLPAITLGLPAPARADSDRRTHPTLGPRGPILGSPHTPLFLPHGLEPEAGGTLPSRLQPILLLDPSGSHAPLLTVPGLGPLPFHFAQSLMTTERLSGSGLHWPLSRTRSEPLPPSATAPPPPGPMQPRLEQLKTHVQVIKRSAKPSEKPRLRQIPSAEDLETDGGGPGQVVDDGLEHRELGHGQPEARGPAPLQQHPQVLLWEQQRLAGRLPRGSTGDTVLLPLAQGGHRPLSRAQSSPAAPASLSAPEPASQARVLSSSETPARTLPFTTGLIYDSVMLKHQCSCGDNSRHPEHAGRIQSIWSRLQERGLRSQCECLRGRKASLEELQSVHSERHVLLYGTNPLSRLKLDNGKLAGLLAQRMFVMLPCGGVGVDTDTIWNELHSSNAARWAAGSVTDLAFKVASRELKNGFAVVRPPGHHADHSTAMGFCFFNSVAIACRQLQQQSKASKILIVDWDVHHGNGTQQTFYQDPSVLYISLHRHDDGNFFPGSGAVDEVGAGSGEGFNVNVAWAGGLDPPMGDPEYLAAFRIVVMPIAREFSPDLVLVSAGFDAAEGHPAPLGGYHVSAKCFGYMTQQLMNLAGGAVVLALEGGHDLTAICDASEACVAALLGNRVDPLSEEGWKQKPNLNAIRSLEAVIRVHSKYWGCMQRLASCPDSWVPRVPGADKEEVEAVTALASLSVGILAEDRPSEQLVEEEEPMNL
# [17] = Half life in Wistar rat plasma at 10 mg/kg, po or 2 mg/kg,iv by LC/MS/MS analysis; format: ADME, organism-based; in short: as §1
# Histone deacetylase 1 = Histone deacetylase 1 (Homo sapiens, UniProt Q13547); experiment: Inhibition of human recombinant his tagged HDAC1 expressed in baculovirus expression system using FLUOR DE LYS-SIRT1 as fluorogenic substrate preincubated for 10 mins followed by substrate addition and measured after 1 hr by spectrophotometer based analysis
# Histone deacetylase 1, sequence (Q13547 whole entry): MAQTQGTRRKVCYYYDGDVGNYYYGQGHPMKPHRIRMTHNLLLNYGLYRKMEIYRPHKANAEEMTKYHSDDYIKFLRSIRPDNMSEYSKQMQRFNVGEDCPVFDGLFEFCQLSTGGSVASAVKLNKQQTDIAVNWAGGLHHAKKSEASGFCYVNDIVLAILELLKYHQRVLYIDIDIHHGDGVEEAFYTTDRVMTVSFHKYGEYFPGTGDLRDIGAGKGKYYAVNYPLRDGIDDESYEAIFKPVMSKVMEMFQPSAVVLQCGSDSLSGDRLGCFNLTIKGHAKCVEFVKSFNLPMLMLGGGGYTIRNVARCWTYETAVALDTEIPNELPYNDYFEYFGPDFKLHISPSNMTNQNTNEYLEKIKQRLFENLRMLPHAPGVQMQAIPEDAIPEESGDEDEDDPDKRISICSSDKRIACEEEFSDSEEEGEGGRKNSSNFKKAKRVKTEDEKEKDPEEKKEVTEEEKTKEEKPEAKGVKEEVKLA
# Cytochrome P450 3A4 = Cytochrome P450 3A4 (Homo sapiens, UniProt P08684); experiment: Inhibition of CYP3A4 (unknown origin); format: ADME
# Cytochrome P450 3A4, sequence (P08684 whole entry): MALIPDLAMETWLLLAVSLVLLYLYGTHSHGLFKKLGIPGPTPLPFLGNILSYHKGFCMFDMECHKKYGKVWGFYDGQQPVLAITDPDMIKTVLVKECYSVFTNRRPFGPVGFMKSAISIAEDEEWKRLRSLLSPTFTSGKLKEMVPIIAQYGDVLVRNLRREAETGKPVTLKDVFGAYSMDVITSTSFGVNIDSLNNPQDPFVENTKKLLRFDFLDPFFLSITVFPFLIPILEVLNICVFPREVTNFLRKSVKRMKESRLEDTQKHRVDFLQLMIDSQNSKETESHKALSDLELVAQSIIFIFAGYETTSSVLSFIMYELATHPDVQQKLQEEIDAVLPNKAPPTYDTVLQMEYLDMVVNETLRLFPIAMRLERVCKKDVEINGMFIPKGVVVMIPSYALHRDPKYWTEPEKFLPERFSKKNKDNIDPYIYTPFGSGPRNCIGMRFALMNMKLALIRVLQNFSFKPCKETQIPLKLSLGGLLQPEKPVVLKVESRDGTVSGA
# [18] = Volume of distribution at steady state in NMRI mouse at 20 mg/kg, po or 2 mg/kg, iv by LC/MS/MS analysis; format: ADME, organism-based; details: in vivo; in short: as §1
# [19] = target: Histone deacetylase 5 (Homo sapiens) (UniProt Q9UQL6); experiment: Inhibition of human HDAC5 at 5 uM
# Histone deacetylase 5 (Homo sapiens), sequence (Q9UQL6 whole entry): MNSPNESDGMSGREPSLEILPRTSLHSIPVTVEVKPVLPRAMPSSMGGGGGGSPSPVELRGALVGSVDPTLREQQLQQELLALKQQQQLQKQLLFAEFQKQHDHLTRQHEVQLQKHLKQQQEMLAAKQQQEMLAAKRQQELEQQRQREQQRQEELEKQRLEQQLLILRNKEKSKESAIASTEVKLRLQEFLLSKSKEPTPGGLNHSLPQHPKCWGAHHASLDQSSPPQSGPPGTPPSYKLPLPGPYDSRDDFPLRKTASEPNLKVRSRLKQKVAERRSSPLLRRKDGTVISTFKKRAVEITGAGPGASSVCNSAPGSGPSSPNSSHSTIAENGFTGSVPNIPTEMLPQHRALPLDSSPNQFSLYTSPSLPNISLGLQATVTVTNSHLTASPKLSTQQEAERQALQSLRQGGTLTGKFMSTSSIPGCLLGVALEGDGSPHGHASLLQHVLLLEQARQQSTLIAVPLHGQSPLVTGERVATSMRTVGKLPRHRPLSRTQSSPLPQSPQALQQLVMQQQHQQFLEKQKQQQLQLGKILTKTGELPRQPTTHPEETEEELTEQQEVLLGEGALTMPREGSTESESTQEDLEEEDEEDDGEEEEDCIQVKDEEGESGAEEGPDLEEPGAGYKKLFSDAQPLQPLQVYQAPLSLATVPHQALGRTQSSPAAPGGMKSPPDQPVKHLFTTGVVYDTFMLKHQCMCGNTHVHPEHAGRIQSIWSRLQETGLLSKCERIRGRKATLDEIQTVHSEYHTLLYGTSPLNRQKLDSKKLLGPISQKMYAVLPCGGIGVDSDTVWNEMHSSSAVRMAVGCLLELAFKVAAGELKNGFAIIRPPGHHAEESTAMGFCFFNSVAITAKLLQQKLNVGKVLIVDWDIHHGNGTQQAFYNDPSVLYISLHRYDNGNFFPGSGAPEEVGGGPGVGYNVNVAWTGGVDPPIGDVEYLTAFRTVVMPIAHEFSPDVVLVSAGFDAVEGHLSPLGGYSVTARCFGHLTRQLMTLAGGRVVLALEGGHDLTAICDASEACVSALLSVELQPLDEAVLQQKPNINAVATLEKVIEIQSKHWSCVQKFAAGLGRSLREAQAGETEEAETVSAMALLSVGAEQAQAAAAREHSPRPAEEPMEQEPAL
structure (smiles),measurement,setting,value
CCC(=O)CCCCC[C@H](NC(=O)C1CN(C)C1)c1ncc(-c2cc3ccccc3nc2OC)o1,bioavailability,[1],30%
same,F,[2],62%
same,IC50,Cytochrome P450 1A2,> 20000 nM
same,Activity,[3],Non-Toxic
same,AUC,[4],9.3 µM·h
same,AUC,[5],2.6 µM·h
same,IC50,Histone deacetylase 2,2.8 nM
same,Vd,[6],0.64 L/kg
same,half-life,[7],3.7 h
same,inhibition,[8],inactive
same,AUC,[9],21.5 µM·h
same,clearance,[10],20 mL/min/kg
same,EC50,Histone deacetylase,50 nM
same,IC50,Histone deacetylase 3,1.1 nM
same,Papp,[11],10.5 ×10⁻⁶ cm/s
same,IC50,[12],> 16000 nM
same,Activity,[13],Non-Toxic
same,bioavailability,[14],100%
same,Vdss,[15],5.3 L/kg
same,inhibition,[16],inactive
same,half-life,[17],3.3 h
same,IC50,Histone deacetylase 1,1.7 nM
same,IC50,Cytochrome P450 3A4,> 20000 nM
same,Vdss,[18],3.2 L/kg
same,inhibition,[19],inactive
